Laboratory results published in ChEMBL document CHEMBL2046365, “Total synthesis and antifungal activity of (2S,3R)-2-aminododecan-3-ol” (2012).
≈ marks a conversion by molar mass, not a printed value.

Key:
Format in all cases: functional
Candida parapsilosis = assay: Antifungal activity against Candida parapsilosis MTCC 1744 after 24 hrs by well diffusion method
Summary of the method: (§1)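 Well diffusion on Mueller-Hinton agar plates, each surface-seeded with 0.1 mL of an MTCC Candida reference strain suspension at 1.5 × 10⁸ cfu/mL (0.5 McFarland). Compound added to 6.0 mm cork-bored wells at 300–1.4 per well; methanol well as negative control. Plates incubated 24 h at 30 °C. MIC taken as the lowest concentration giving an inhibition zone. Duplicates, mean reported.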

[Candida] aaseri = Antifungal activity against Candida aaseri MTCC 1962 after 24 hrs by well diffusion method; summary of the method: as §1
Nakaseomyces glabratus [1] = assay: Antifungal activity against Candida glabrata MTCC 3019 after 24 hrs by well diffusion method; summary of the method: as §1
Candida albicans [2] = assay: Antifungal activity against Candida albicans MTCC 183 after 24 hrs by well diffusion method; summary of the method: as §1
Candida albicans [3] = assay: Antifungal activity against Candida albicans MTCC 7315 after 24 hrs by well diffusion method; summary of the method: as §1
Candida albicans [4] = assay: Antifungal activity against Candida albicans MTCC 3958 after 24 hrs by well diffusion method; summary of the method: as §1
Candida albicans [5] = assay: Antifungal activity against Candida albicans MTCC 854 after 24 hrs by well diffusion method; summary of the method: as §1
Candida albicans [6] = assay: Antifungal activity against Candida albicans; summary of the method: as §1
Nakaseomyces glabratus [7] = assay: Antifungal activity against Candida glabrata; summary of the method: as §1
[8] = Lodderomyces parapsilosis, MTCC 1744, 24 h
[9] = Yamadazyma aaseri, MTCC 1962, 24 h

Molecule | MIC (Candida parapsilosis; [8]) | MIC ([Candida] aaseri; [9]) | MIC (Nakaseomyces glabratus [1]; MTCC 3019, 24 h) | MIC (Candida albicans [2]; MTCC 183, 24 h) | MIC (Candida albicans [3]; MTCC 7315, 24 h) | MIC (Candida albicans [4]; MTCC 3958, 24 h) | MIC (Candida albicans [5]; MTCC 854, 24 h) | MIC (Candida parapsilosis) | MIC ([Candida] aaseri) | MIC (Nakaseomyces glabratus [1]) | MIC (Candida albicans [2]) | MIC (Candida albicans [3]) | MIC (Candida albicans [4]) | MIC (Candida albicans [5]) | MIC (Candida albicans [6]) | MIC (Nakaseomyces glabratus [7])
Clc1ccc(COC(Cn2ccnc2)c2ccc(Cl)cc2Cl)c(Cl)c1 (configuration not stated) [MICONAZOLE] | 9.9 µg/mL (≈ 23.8 µM) | 9.9 µg/mL (≈ 23.8 µM) | 9.9 µg/mL (≈ 23.8 µM) | 9.9 µg/mL (≈ 23.8 µM) | 9.9 µg/mL (≈ 23.8 µM) | 9.9 µg/mL (≈ 23.8 µM) | 9.9 µg/mL (≈ 23.8 µM) | – | – | – | – | – | – | – | – | –
NYSTATIN | – | – | – | – | – | – | – | 150 µg/mL | 150 µg/mL | 150 µg/mL | 150 µg/mL | 150 µg/mL | 150 µg/mL | 150 µg/mL | – | –
C[C@@H]1[C@H](O)[C@@H](C)/C=C/C=C/C=C/C=C/C=C/C=C/C=C/[C@H](O[C@@H]2O[C@H](C)[C@@H](O)[C@H](N)[C@@H]2O)C[C@@H]2O[C@](O)(C[C@@H](O)C[C@@H](O)[C@H](O)CC[C@@H](O)C[C@@H](O)CC(=O)O[C@H]1C)C[C@H](O)[C@H]2C(=O)O [AMPHOTERICIN B] | 300 µg/mL (≈ 325 µM) | 300 µg/mL (≈ 325 µM) | 300 µg/mL (≈ 325 µM) | 300 µg/mL (≈ 325 µM) | 300 µg/mL (≈ 325 µM) | 300 µg/mL (≈ 325 µM) | 300 µg/mL (≈ 325 µM) | – | – | – | – | – | – | – | – | –
OC(Cn1cncn1)(Cn1cncn1)c1ccc(F)cc1F [FLUCONAZOLE] | 18.8 µg/mL (≈ 61.4 µM) | 75 µg/mL (≈ 245 µM) | 75 µg/mL (≈ 245 µM) | 37.5 µg/mL (≈ 122 µM) | 37.5 µg/mL (≈ 122 µM) | 75 µg/mL (≈ 245 µM) | 37.5 µg/mL (≈ 122 µM) | – | – | – | – | – | – | – | – | –
CCCCCCCCC[C@@H](O)[C@H](C)N | 4.9 µg/mL (≈ 24.3 µM) | 9.9 µg/mL (≈ 49.2 µM) | 9.9 µg/mL (≈ 49.2 µM) | 9.9 µg/mL (≈ 49.2 µM) | 9.9 µg/mL (≈ 49.2 µM) | 19.8 µg/mL (≈ 98.3 µM) | 37.5 µg/mL (≈ 186 µM) | – | – | – | – | – | – | – | 0.7 µg/mL (≈ 3.48 µM) | 30 µg/mL (≈ 149 µM)
